What was measured:
Neprilysin [1] = target: T1, Neprilysin (Rattus norvegicus, UniProt P07861); assay: In vitro inhibition of rat neutral endopeptidase by using GAAP as substrate
T1 sequence (P07861 whole entry): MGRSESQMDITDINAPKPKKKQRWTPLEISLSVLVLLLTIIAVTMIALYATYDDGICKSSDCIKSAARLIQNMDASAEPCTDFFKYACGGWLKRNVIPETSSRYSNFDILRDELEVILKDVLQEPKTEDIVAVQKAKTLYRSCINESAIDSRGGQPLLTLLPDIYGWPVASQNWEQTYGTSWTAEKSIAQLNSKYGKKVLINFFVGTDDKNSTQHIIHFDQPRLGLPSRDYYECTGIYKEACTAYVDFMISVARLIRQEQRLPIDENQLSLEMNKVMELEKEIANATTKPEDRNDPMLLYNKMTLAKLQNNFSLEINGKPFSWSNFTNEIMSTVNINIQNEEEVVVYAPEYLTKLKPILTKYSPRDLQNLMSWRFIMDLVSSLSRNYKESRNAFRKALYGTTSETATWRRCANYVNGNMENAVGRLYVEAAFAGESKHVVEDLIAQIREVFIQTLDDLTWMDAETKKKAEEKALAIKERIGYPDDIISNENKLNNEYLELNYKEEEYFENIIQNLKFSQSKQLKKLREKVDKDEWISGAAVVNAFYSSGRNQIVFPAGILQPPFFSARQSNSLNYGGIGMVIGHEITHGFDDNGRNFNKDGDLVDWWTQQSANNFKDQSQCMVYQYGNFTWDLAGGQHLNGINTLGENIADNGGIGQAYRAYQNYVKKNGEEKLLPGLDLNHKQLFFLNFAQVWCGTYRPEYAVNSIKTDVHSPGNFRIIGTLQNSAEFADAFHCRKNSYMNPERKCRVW
How it was run: (§1)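 Enzyme source was rat kidney cortex membranes (male Sprague-Dawley), 4.0 μg protein, plus 2.5 μg aminopeptidase M, in 50 mM Tris-HCl pH 7.4. Preincubated with inhibitor 10 min at 25 °C, then GAAP added (final 500 μM) for 25 min at 25 °C. Stopped with fast garnet, colour developed 30 min, OD read at 540 nm. Run in duplicate.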

[2] = target: T2, Neprilysin (Rattus norvegicus) (UniProt P07861); assay: The compound was tested in vitro for inhibition of Neutral endopeptidase by using GAAP as substrate; settings: concentration not given here; how it was run: as §1
T2 sequence (whole entry): T1 sequence (P07861 whole entry)

Neprilysin [3] = target: T1, Neprilysin; assay: The compound was tested for inhibition of Neutral endopeptidase by using GAAP as substrate; how it was run: as §1
Neprilysin [4] = target: T1, Neprilysin; assay: The compound was tested in vitro for inhibition of Neutral endopeptidase by using Leu enkephalin as substrate
How it was run: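 NEP (30 ng) preincubated 10 min with inhibitor in 50 mM Tris-HCl pH 7.4. Substrate disappearance followed by 6 min isocratic RP-HPLC on a C4 column. Duplicates.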

Neprilysin [5] = target: T1, Neprilysin; assay: The compound was tested in vitro for inhibition of Neutral endopeptidase by using ANF(atrial natriuretic factor) as substrate
How it was run: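 NEP (5.0 μg) preincubated 10 min with inhibitor in 50 mM Tris-HCl pH 7.4. Reaction started with r-ANF (final 20 μM) and run 10 min at 37 °C, then stopped with 0.6% TFA. Substrate loss measured by 3 min isocratic RP-HPLC on a C4 cartridge. Run in duplicate.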

An IC50 (Neprilysin [1]) of 41 nM was found for `C[C@H](C[C@@H](Cc1ccc(-c2ccccc2)cc1)C(=O)NCCC(=O)O)C(=O)O` in this work.

An IC50 (Neprilysin [1]) of 19 nM was found for `O=C(O)CCNC(=O)[C@H](Cc1ccc(-c2ccccc2)cc1)C[C@@H](Cc1ccc(-c2nccs2)cc1)C(=O)O` in this work.

An IC50 (Neprilysin [1]) of 36 nM was found for `O=C(O)CCNC(=O)C(Cc1ccc(-n2cccc2)cc1)CC(Cc1ccc(-n2cccc2)cc1)C(=O)O` (stereo not drawn) in this work.

An IC50 (Neprilysin [1]) of 54 nM was found for `COc1ccc(C[C@H](C[C@@H](Cc2ccc(-c3ccccc3)cc2)C(=O)NCCC(=O)O)C(=O)O)cc1OC` in this work.

An IC50 (Neprilysin [1]) of 54 nM was found for `Cc1ccc([C@H](C[C@@H](Cc2ccc(-c3ccccc3)cc2)C(=O)NCCC(=O)O)C(=O)O)cc1` in this work.

An IC50 (Neprilysin [1]) of 11 nM was found for `COc1ccc(C[C@H](C[C@@H](Cc2ccc(-c3ccccc3)cc2)C(=O)NCC(O)C(=O)O)C(=O)O)cc1OC` (stereo partly drawn) in this work.

An IC50 (Neprilysin [1]) of 66 nM was found for `CCCC[C@H](C[C@@H](Cc1ccc(-c2ccccc2)cc1)C(=O)NCCC(=O)O)C(=O)O` in this work.

An inhibition [2] of 52% was found for `O=C(O)C1CCC(NC(=O)C(Cc2ccccc2)CC(Cc2ccccc2)C(=O)O)CC1` (stereo not drawn) in this work.

An IC50 (Neprilysin [1]) of 1200 nM was found for `O=C(O)CCNC(=O)C(Cc1ccccc1)CC(Cc1ccccc1)C(=O)O` (stereo not drawn) in this work.

An IC50 (Neprilysin [1]) of over 1000 nM was found for `O=C(O)CCNC(=O)[C@H](Cc1ccc(-c2ccccc2)cc1)C[C@@H](Oc1ccccc1)C(=O)O` (stereo in doubt; 8f) in this work.

An IC50 (Neprilysin [1]) of 515 nM was found for `O=C(O)C1CCC(NC(=O)C(Cc2ccc(-n3cccc3)cc2)CC(Cc2ccc(-n3cccc3)cc2)C(=O)O)CC1` (stereo not drawn) in this work.

An IC50 (Neprilysin [1]) of 92 nM was found for `C[C@H](C[C@@H](Cc1ccc(-c2ccccc2)cc1)NC(=O)CC(=O)O)C(=O)O` in this work.

An IC50 (Neprilysin [1]) of 46 nM was found for `COCC[C@H](C[C@@H](Cc1ccc(-c2ccccc2)cc1)C(=O)NCCC(=O)O)C(=O)O` in this work.

An IC50 (Neprilysin [1]) of 44 nM was found for `O=C(O)CCNC(=O)[C@H](Cc1ccc(-c2ccccc2)cc1)C[C@@H](Oc1ccccc1)C(=O)O` (stereo in doubt; 8e) in this work.

An IC50 (Neprilysin [1]) of 42 nM was found for `CO[C@H](C[C@@H](Cc1ccc(-c2ccccc2)cc1)C(=O)NCCC(=O)O)C(=O)O` (stereo in doubt; 8g) in this work.

An IC50 (Neprilysin [1]) of 203 nM was found for `O=C(O)CCNC(=O)C(Cc1ccc(Oc2ccccc2)cc1)CC(Cc1ccc(Oc2ccccc2)cc1)C(=O)O` (stereo not drawn) in this work.

An IC50 (Neprilysin [1]) of 90 nM was found for `C[C@H](C[C@@H](Cc1ccc(-c2ccccc2)cc1)NC(=O)CCCC(=O)O)C(=O)O` in this work.

An IC50 (Neprilysin [1]) of over 1000 nM was found for `CO[C@H](C[C@@H](Cc1ccc(-c2ccccc2)cc1)C(=O)NCCC(=O)O)C(=O)O` (stereo in doubt; 8h) in this work.

An IC50 (Neprilysin [3]) of 155 nM, an IC50 (Neprilysin [1]) of 155 nM and an IC50 (Neprilysin [4]) of 0.7 nM were found for `O=C(O)CCNC(=O)[C@@H](CCC(=O)O)Cc1ccc(-c2ccccc2)cc1` in this work.

An IC50 (Neprilysin [1]) of 4000 nM was found for `O=C(O)CCC(=O)N[C@H](Cc1ccccc1)C[C@@H](Cc1ccccc1)C(=O)O` in this work.

An IC50 (Neprilysin [1]) of 49 nM was found for `O=C(O)CCNC(=O)C(Cc1ccc(-c2ccccc2)cc1)CC(Cc1ccc(-c2ccccc2)cc1)C(=O)O` (stereo not drawn) in this work.

An IC50 (Neprilysin [1]) of 49 nM was found for `CO[C@H](C[C@@H](Cc1ccc(-c2ccccc2)cc1)NC(=O)CCCC(=O)O)C(=O)O` in this work.

An IC50 (Neprilysin [1]) of 21 nM was found for `CCCC[C@H](C[C@@H](Cc1ccc(-c2ccccc2)cc1)C(=O)NCC(O)C(=O)O)C(=O)O` (stereo partly drawn) in this work.

An IC50 (Neprilysin [3]) of 1200 nM and an IC50 (Neprilysin [4]) of 9 nM were found for `O=C(O)CCNC(=O)[C@H](Cc1ccccc1)C[C@@H](Cc1ccccc1)C(=O)O` in this work.

An IC50 (Neprilysin [1]) of 489 nM was found for `CC(C)c1ccc(CC(CC(Cc2ccc(C(C)C)cc2)C(=O)NCCC(=O)O)C(=O)O)cc1` (stereo not drawn) in this work.

An IC50 (Neprilysin [5]) of 2 nM and an IC50 (Neprilysin [4]) of 0.81 nM were found for `O=C(O)CCNC(=O)[C@H](Cc1ccc(-c2ccccc2)cc1)NCP(=O)(O)O` in this work.

An IC50 (Neprilysin [1]) of over 1000 nM and an inhibition [2] of 43% were found for `O=C(O)CCNC(=O)C(Cc1ccc(-c2nccs2)cc1)CC(Cc1ccc(-c2nccs2)cc1)C(=O)O` (stereo not drawn) in this work.

An IC50 (Neprilysin [1]) of 324 nM was found for `C[C@H](C[C@@H](Cc1ccc(-c2ccccc2)cc1)NC(=O)CCCCC(=O)O)C(=O)O` in this work.

Source: ChEMBL document CHEMBL1128359, “Dicarboxylic acid dipeptide neutral endopeptidase inhibitors” (J Med Chem, 1995)
